MEKK2wt PB1 HTS = modulators of MEK5 binding to wildtype MEKK2, primary screen, biochemical, multiplex bead flow cytometry, Alexa488-MEK5; Mitogen-activated protein kinase kinase kinase 2 (Homo sapiens), Q9Y2U5; Alexa488-MEK5 binding to MEKK2 WT; actives lie on both sides; binding response (% of control), % at 10 µM; 1.1% of 290,000 active; in the data active = binding response below about 67% or above about 130%
MEKK2mut PB1 HTS = MEK5 binding signal on mutant MEKK2 PB1, primary screen, biochemical, multiplex bead flow cytometry, Alexa488-MEK5; Alexa488-MEK5 binding to MEKK2 mutant; percent response, % at 10 µM; 0.35% of 290,000 active; AID 1530, 2009; in the data active = percent response above about 24%, passing the limit was not always enough
MEKK3 PB1 HTS = modulators of MEKK3-MEK5 PB1 binding, primary screen, biochemical, wildtype MEKK3, multiplex bead flow cytometry, Alexa488-MEK5 | Mitogen-activated protein kinase kinase kinase 3 (Homo sapiens), Q99759 | bead-based flow cytometry, Alexa488-MEK5 binding to MEKK3; actives lie on both sides; 0 = blocked by unlabeled MEK5, 100 = vehicle | binding response (% of control), % at 10 µM | 1.4% of 290,000 active;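 active = binding response more than 3 SD above or below the average of its plate-row segment, actives on both sides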;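 also: Alexa488 bead fluorescence after subtracting the streptavidin-only scavenger bead signal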
Target sequence (Q99759 whole entry, looked up): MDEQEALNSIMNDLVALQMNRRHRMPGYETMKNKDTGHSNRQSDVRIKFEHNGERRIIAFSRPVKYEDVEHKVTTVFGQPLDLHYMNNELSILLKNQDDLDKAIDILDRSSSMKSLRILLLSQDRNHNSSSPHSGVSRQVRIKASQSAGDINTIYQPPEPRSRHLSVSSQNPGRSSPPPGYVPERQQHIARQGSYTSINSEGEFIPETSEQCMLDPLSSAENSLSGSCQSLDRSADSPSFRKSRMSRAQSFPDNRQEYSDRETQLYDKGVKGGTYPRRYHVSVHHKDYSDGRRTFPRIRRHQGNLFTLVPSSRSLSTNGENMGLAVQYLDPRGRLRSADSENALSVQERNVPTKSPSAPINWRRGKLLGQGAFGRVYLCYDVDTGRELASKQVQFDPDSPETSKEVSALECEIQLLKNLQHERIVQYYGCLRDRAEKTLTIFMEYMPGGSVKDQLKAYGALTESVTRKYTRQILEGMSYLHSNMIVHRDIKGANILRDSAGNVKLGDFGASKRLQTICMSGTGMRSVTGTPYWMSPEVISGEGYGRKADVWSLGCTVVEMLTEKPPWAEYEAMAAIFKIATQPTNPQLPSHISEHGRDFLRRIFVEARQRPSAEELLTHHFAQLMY
Lipid droplet = inhibitors of hepatocyte lipid droplet formation, primary screen, imaging, high-throughput imaging, BODIPY stain. AID 1656, 2009. AML12 mouse hepatocytes, oleate lipid droplets. inhibition, % at 6.5 µM. 0.4% of 240,000 active;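 active = lipid droplet intensity inhibited by at least 50%, with more than 500 cells counted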
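Test system: AML12 hepatocytes (mouse); reagent: oleate loading, 100 µM; dosing: one dose, 6.5 µM compound; incubation: overnight exposure; signal: fluorescence imaging, 20x objective, two fields per well; read-out basis: % inhibition of corrected integrated BODIPY droplet signal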
MEKK2wt confirm = modulators of MEK5 binding to wildtype MEKK2, confirmation, biochemical, single concentration, multiplex bead flow cytometry. shares compounds with MEKK3 PB1 HTS. Alexa488-MEK5 binding to MEKK2 WT; actives lie on both sides. binding response (% of control), % at 10 µM. 2.4% of 5,900 active. AID 1892, 2009; in the data active = binding response below about 16% or above about 210%; inactive = in between
MEKK2mut-MEK5 = mutant MEKK2 PB1-MEK5 binding signal retest – biochemical, single concentration, multiplex bead flow cytometry, confirmation. shares compounds with MEKK3 PB1 HTS. percent response, % at 10 µM. 2% of 5,900 active. Alexa488-MEK5 binding to MEKK2 mutant. AID 1893, 2009; in the data active = percent response mostly above about 71%, no sharp cut-off; inactive = mostly below about 38%;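 also: higher means compound restores mutant binding toward wildtype level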
MEKK3 confirm = MEKK3 wild-type PB1 binding to MEK5, inhibitors, confirmation, biochemical, bead multiplex flow cytometry, single concentration, wildtype; shares compounds with MEKK3 PB1 HTS; Alexa488-MEK5 binding to MEKK3; stronger effect = lower value; binding response (% of control), % at 10 µM; 1.8% of 5,900 active; AID 1894, 2009;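 active = binding response below 72% of control, or above a set upper limit, though filed actives all read lower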
Of the large screens only hits and unclear results are named; the others gave an inactive call (follow-up assays come after a bar, where shown); ! = not active in a repeat; [ ] = dose if it differs, or a comment. An excerpt weighted towards active compounds, which were near 2.6% of everything screened.

Cc1ccc(CN2C3CCCC2CC(NC(=S)NCc2ccccc2)C3)cc1 (stereo not drawn)	MEKK2wt PB1 HTS 195, MEKK2mut PB1 HTS 62 | MEKK2wt confirm inactive | MEKK2mut-MEK5 inactive | MEKK3 confirm inactive
CC1CCN(c2cc(Br)c([N+](=O)[O-])cc2F)CC1	none
CN1/C(=C\C=C2C(=O)NC(=S)NC2=O)C(C)(C)c2ccccc21	none
Cc1nc(SCc2c(Cl)cccc2Cl)nc(OC(=O)N(C)C)c1C	none
Cc1c(C(=O)C(=O)N2CCC3(CC2)OCCO3)c2ccccc2n1C	none
COC(=O)C1=CO[C@@H](C)[C@@H]2CN3CC[C@@]4(C(=O)Nc5ccccc54)[C@@H]3C[C@H]12	none
O=C1NC(=O)N(C2CCCCC2)C(=O)C1C1c2ccccc2C(=O)N1Cc1ccccc1 (stereo not drawn)	MEKK3 PB1 HTS 76[inhibitor] (no result: Lipid droplet) | MEKK2wt confirm inactive | MEKK2mut-MEK5 inactive | MEKK3 confirm inactive
CN1CCN(c2nc3ccccn3c(=O)c2C=C2C(=O)N(C)C(=O)N(C)C2=O)CC1	MEKK3 PB1 HTS 135
CCC(C)NC(=O)c1c(N)n(CC2CCCO2)c2nc3ccccc3nc12 (stereo not drawn)	MEKK3 PB1 HTS 82[inhibitor] (no result: Lipid droplet) | MEKK2wt confirm inactive | MEKK2mut-MEK5 inactive | MEKK3 confirm inactive
COc1ccccc1N1C(=O)CC(=O)NC1=O	none
FC(F)(F)c1ccc2c(c1)N(CCCN1CCN(CCCl)CC1)c1ccccc1S2	MEKK2wt PB1 HTS 173, MEKK2mut PB1 HTS 24 | MEKK2wt confirm inactive | MEKK2mut-MEK5 inactive | MEKK3 confirm inactive
CC1=NN(c2ccccc2)C(=O)C1/C=C1/C(=O)NC(=O)N(c2cccc(C)c2)C1=O (stereo not drawn)	none (no result: Lipid droplet)
COc1ccc(CNCCc2c(C)[nH]c3ccc(OC(F)(F)F)cc23)c(OC)c1	MEKK2wt PB1 HTS 139 | MEKK2wt confirm inactive | MEKK2mut-MEK5 inactive | MEKK3 confirm inactive
FC(F)(F)Oc1ccc(NC2=NCCCS2)cc1	none
CCN1CCN(c2cc(N3CCCC3)c(F)cc2[N+](=O)[O-])CC1	MEKK3 PB1 HTS 159
O=C(CN1CC=C(c2ccccc2)CC1)NC(=O)NC1CCCCC1	none
c1ccc(CC(NCc2ccco2)c2ccccc2)cc1 (stereo not drawn)	MEKK3 PB1 HTS 129 | MEKK2wt confirm inactive | MEKK2mut-MEK5 inactive | MEKK3 confirm inactive
O=C(Nc1nccs1)c1c(O)c2c(n(Cc3ccco3)c1=O)CCCC2	MEKK2wt PB1 HTS -4.0
CC/C(=N\Nc1cccc2ccccc12)c1c(O)[nH]c(=O)[nH]c1=O	MEKK2wt PB1 HTS 36[inhibitor] | MEKK2wt confirm inactive | MEKK2mut-MEK5 inactive | MEKK3 confirm inactive
Cc1ccccc1N1C(=O)/C(=C/c2ccco2)C(=O)NC1=S	MEKK3 PB1 HTS 82[inhibitor]
CN(C(=O)Oc1ccc([N+](=O)[O-])cc1)c1ccccc1	MEKK3 PB1 HTS 73[inhibitor] | MEKK2wt confirm inactive | MEKK2mut-MEK5 inactive | MEKK3 confirm inactive
CC1(C)OC(c2ccccc2)=C/C(=C/C=C2C(=O)NC(=S)NC2=O)O1	MEKK2wt PB1 HTS -5.0[inhibitor], MEKK3 PB1 HTS 73[inhibitor]
Cc1cc2c(C(C)C)c(O)c(O)c(C=O)c2c(O)c1-c1c(C)cc2c(C(C)C)c(O)c(O)c(C=O)c2c1O	MEKK2wt PB1 HTS 58[inhibitor], MEKK3 PB1 HTS 42![inhibitor]
CNC(=S)NC1CC2CCCC(C1)N2CC(C)C (stereo not drawn)	none (no result: Lipid droplet)
CN1CC[C@]2(c3cccc(O)c3)Cc3nc4ccccc4cc3C[C@H]2C1	MEKK3 PB1 HTS 62![inhibitor]
CC(C)(C)NC(=O)NC(=O)CN1CC=C(c2ccccc2)CC1	MEKK2mut PB1 HTS 60
CC(C)CCNC(=O)c1c(N)n(CC2CCCO2)c2nc3ccccc3nc12 (stereo not drawn)	none
CC1(C)CC[C@]2(C)CC[C@]3(C)C4C[C@@H]5OO[C@@]6(O5)C(CCCC6(C)C)[C@]4(C)CC[C@@]3(C)C2C1 (stereo partly drawn)	none (no result: Lipid droplet)
CN1CCN(c2cc(N3CCCC3)c([N+](=O)[O-])cc2F)CC1	none (no result: Lipid droplet)
Cc1cc(/C=C2\C(=O)NC(=S)N(C)C2=O)c(C)n1C1CCCCC1	none
Cc1cccc(N2C(=O)NC(=O)/C(=C\c3ccc4c(c3)CCCN4Cc3ccccc3)C2=O)c1	MEKK2wt PB1 HTS 146, MEKK2mut PB1 HTS 159, MEKK3 PB1 HTS 139 | MEKK2wt confirm inactive | MEKK2mut-MEK5 inactive | MEKK3 confirm inactive
COc1ccc(OCC(=O)N2CCCC(N3CCN(c4ccccc4C)CC3)C2)cc1 (stereo not drawn)	none
CC(C)c1ccc(N2C(=O)NC(=O)/C(=C/C=C/c3ccco3)C2=O)cc1	MEKK2wt PB1 HTS 60[inhibitor]
O=C(Nc1ccccc1)c1c(O)c2c(n(Cc3ccco3)c1=O)CCCC2	none
C=C(C)[C@@]12OC3(c4ccccc4)O[C@@H]1C1[C@@H]4O[C@]4(CO)[C@@H](O)[C@]4(O)C(=O)C(C)=C[C@H]4[C@@]1(O3)[C@H](C)[C@H]2OC(=O)/C=C/C=C/c1ccccc1 (stereo partly drawn)	none (no result: Lipid droplet)
O=C1NC(=O)C(CCc2ccncc2)(CCc2ccncc2)C(=O)N1C1CCCCC1	none
COc1ccc2c3c([nH]c2c1)C(C)NCC3 (stereo not drawn)	MEKK2wt PB1 HTS 1.0
Cc1c2ccncc2c(C)c2c1[nH]c1ccccc12	MEKK2wt PB1 HTS 201, MEKK2mut PB1 HTS 28, MEKK3 PB1 HTS 72[inhibitor] | MEKK2wt confirm inactive | MEKK2mut-MEK5 inactive | MEKK3 confirm inactive
CC/C(=N\Nc1ccccc1)c1c(O)[nH]c(=O)[nH]c1=O	none
[N-]=[N+]=NC1C[C@H](n2ccc(=O)[nH]c2=O)O[C@@H]1CO (stereo partly drawn)	none
CN1CC[C@@H](c2ccc(F)cc2)[C@H](COc2ccc3c(c2)OCO3)C1	none (no result: Lipid droplet)
C=CC1CN2CCC1CC2c1[nH]c2ccccc2c1CCO (stereo not drawn)	none
COC(=O)C1=CO[C@@H](C)[C@@H]2CN3CC[C@]4(C(=O)Nc5ccccc54)[C@@H]3C[C@H]12	MEKK3 PB1 HTS 138
